This is a sample that favours compounds with a hit; in the whole collection about 2.1% have one here.
RBBP9 inh: blocks human serine hydrolase RBBP9 | actives 0.2% (n = 220,000) | recombinant RBBP9, FP-Rh probe fluorescence polarization | O75884 | AID 1515 | inhibition, % at 7.94 µM;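 active = inhibition above the campaign mean of all tested compounds plus 3 SD, cut at about 14% in these data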;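 note: plate controls were DMSO wells with RBBP9 for no effect and wells lacking RBBP9 protein for full effect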
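Test system: recombinant human RBBP9. Quantity: 2.5 µM RBBP9 dispensing solution, before mixing. Detection: FP readout at 525/598 nm. Reagent: Serine-hydrolase probe FP-Rh, 375 nM pre-mixing. Measure: % inhibition. Control set: DMSO-treated enzyme wells and wells lacking RBBP9. Buffer or medium: Tris-NaCl-Pluronic buffer, pH 8.0. Times: preincubation 30 min plus labeling 45 min at 25 °C.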
Wee1 stabilizer: blocks degradation of human Wee1 kinase | actives 1.2% (n = 220,000) | HeLa Luc-Wee1K328M stability, luciferase luminescence; 100% = proteasome inhibitor MG132 effect | reporter increase, % at 5 µM | AID 1321;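 active = activation above the mean of all tested compounds plus 3 SD, set per screening run, cut at about 8.8% in these data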;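 note: cells exposed to compound for 20 h before luminescence read; 0% = DMSO alone and 100% = MG132 at 30 µM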
Target sequence (P30291 whole entry K328M): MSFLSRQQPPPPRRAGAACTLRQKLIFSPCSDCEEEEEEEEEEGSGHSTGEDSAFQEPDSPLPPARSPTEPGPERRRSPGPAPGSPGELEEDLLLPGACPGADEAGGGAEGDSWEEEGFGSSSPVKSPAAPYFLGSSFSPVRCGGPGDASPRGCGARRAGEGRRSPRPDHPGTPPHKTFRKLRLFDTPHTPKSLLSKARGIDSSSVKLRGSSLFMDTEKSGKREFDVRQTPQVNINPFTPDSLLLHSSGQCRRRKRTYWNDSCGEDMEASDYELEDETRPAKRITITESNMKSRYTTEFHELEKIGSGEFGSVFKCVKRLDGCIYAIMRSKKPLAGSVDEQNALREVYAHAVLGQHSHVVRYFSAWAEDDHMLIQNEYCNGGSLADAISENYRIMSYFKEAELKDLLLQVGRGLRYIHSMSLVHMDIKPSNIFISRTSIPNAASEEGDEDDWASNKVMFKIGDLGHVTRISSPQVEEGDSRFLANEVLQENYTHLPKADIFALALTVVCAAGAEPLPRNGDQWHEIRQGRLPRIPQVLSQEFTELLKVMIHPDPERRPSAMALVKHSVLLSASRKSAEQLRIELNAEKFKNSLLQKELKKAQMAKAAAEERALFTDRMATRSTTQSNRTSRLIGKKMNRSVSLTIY
zVAD death inh: blocks zVAD induced death of L929 cells | L929 zVAD necroptosis rescue, ATP luminescence, 24 h; with zVAD 60 µM | viability rescue, % at 10 µM | actives 0.38% (n = 220,000) | AID 1377;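 active = activation, scaled between plate controls, above about 75%, limit read from the data; inactive = activation under that limit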;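 note: 0% = zVAD with DMSO and 100% = DMSO alone without zVAD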
TNF necrop inh: TNF-alpha cell death inhibition in Jurkat FADD-/- cells; Jurkat FADD-/- TNF necroptosis rescue, ATP luminescence, 24 h; 0 = TNF only, 100 = no-TNF cells; activation (protection from cell death), % at 10 µM; actives 0.068% (n = 220,000); AID 463075;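 active = activation, meaning protection from cell death, of at least 50% relative to plate controls; inactive = activation below 50%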;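 note: necroptosis triggered by 40 ng/mL TNF-alpha added together with compound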
Calpain2 inh: inhibitors of pig calpain II. purified calpain II, fluorogenic peptide substrate, 30 min. inhibition, % at 16 µM. actives 0.37% (n = 220,000). AID 1236;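 active = inhibition above about 50%, limit read from the data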
Pf gamet viab: kills late stage P. falciparum gametocytes | AID 743093 | inhibition, % at 10.9 µM | P. falciparum stage V gametocytes, ATP luminescence, 24 h | actives 0.065% (n = 150,000);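 active = inhibition above the mean plus 3 SD of compounds within the control limits, set per campaign, cut at about 38% in these data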;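 note: 0% = DMSO wells and 100% = medium only without gametocytes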
Wee1 degr conf: human Wee1 degradation inhibition, confirmation; shares compounds with Wee1 stabilizer; AID 1410; actives 4% (n = 1,100); activation, % at 5 µM; HeLa Luc-Wee1K328M degradation, luminescence; vehicle 0%, proteasome-blocked wells 100%; in the data active = activation above about 8.9%
The depositor's hits bear a star; · = not tested or not shown.

SMILES	RBBP9 inh	Wee1 stabilizer	zVAD death inh	TNF necrop inh	Calpain2 inh	Pf gamet viab	Wee1 degr conf
COc1ccc(NC(=O)c2onc(C)c2Cl)cc1	-6	17*	0	0	10	-8	-1
COc1ccc(C(c2nnnn2C2CCCC2)N2CCC(C)CC2)c(OC)c1 (stereo not drawn)	-6	41*	0	-1	-14	6	-1
Cc1cc(C(=O)OCC(=O)NCc2cccs2)c2ccccc2n1	-10	1	4	1	-42	12	·
COC(=O)c1cccc(Nc2ncnc3sccc23)c1	-3	14*	1	-1	-6	12	0
COc1ccc(-c2cc(=O)c3ccccc3[nH]2)cc1	-5	-2	3	0	-113	·	·
C/C(=N\NC(=O)CNC(=O)C(c1ccccc1)c1ccccc1)c1ccccc1	-2	-2	1	2	9	8	·
NC(=O)C1CCN(S(=O)(=O)Cc2ccccc2Cl)CC1	3	2	8	0	-13	-3	·
COc1ccc(-n2nnnc2SCC(=O)Nc2nnn(C)n2)cc1	-6	11*	0	-1	-39	8	-2
CCN(CC)c1ccc(/C=N/NC(=O)c2cnccn2)cc1	-2	15*	-2	-5	5	-3	19*
CCOC(=O)CC(NC(=O)Cn1nnc(-c2ccccc2C)n1)c1ccc(OC)cc1 (stereo not drawn)	0	12*	0	2	4	·	2
Cc1ccsc1/C=N/Nc1nc2ccccc2s1	-1	14*	66	18	2	-30	6
CCOC(=O)C1=C(CNCCc2ccc(Cl)cc2)NC(=O)NC1c1cccc([N+](=O)[O-])c1 (stereo not drawn)	-7	-4	0	1	9	4	·
c1ccc(CSc2ncnc3c2cnn3-c2ccccc2)cc1	-7	3	0	0	31	16	·
CC(C)(C)NC(=O)NCCc1ccccc1	-3	13*	1	6	-3	-4	-1
O=S(=O)(Nc1nc2ccccc2nc1Cl)c1ccc(Br)cc1	-5	4	3	0	2	0	·
O=[N+]([O-])c1cccc(-c2nnc(C3CC3)o2)c1	-5	-2	1	2	18	-6	·
O=c1[nH][nH]c2ccccc2c1=O	-2	14*	0	-1	-5	1	2
CC(=O)Nc1cccc(/C(C)=N\NC(=O)c2ccc(Cn3nc([N+](=O)[O-])c(Cl)c3C)o2)c1	-7	-2	1	2	-9	-4	·
CCN(CC)S(=O)(=O)c1cccc(C(=O)Nc2cccnc2)c1	0	3	0	0	12	·	·
CN(C)C=Nc1ncc2c3ccccc3n(Cc3ccccc3)c2c1C#N	-4	1	1	0	-201	·	·
Nc1nnc(-c2cccc([N+](=O)[O-])c2)o1	-10	11*	1	3	7	3	2
CCN(CC)c1ccc(/C=N/NC(=O)c2ccco2)cc1	4	20*	0	-5	11	·	13*
Cc1[nH][nH]c(=O)c1C(c1ccc([N+](=O)[O-])cc1)c1c(C)[nH][nH]c1=O	5	11*	2	-1	16	-4	0
C/C(CCC(C)C)=N\NC(=S)NCc1ccccc1	-8	0	0	-3	34	-9	·
O=C(O)c1ccc2nc(-c3ccco3)c(-c3ccco3)nc2c1	2	7	1	0	-403	-3	·
COC(=O)c1ccccc1CON1C(=O)C(C)(C)N(OCc2ccccc2C(=O)OC)C(=O)C1(C)C	-2	-3	0	0	-12	·	·
O=C(O)COc1ccccc1/C=N/NC(=O)CN1CCN(Cc2ccc(Cl)cc2)CC1	1	25*	0	1	-19	-3	2
CC1CC(OCC(O)C[N+]2(C)CCOCC2)CC(C)(C)C1 (stereo not drawn)	-7	-1	2	1	9	-8	·
